{"source": "ChEMBL document CHEMBL4406851", "about": "“Design, synthesis and biological evaluation of cinnamic acid derivatives with synergetic neuroprotection and angiogenesis effect” (Eur J Med Chem, 2019)", "key": {"SH-SY5Y [1]": {"system": "SH-SY5Y", "experiment": "Inhibition of H2O2-induced apoptosis in human SH-SY5Y cells assessed as normal cells at 1.56 uM preincubated for 24 hrs followed by H2O2 addition measured after 4 hrs by Annexin V-FITC/propidium iodide staining based flow cytometry (reference value: 67.2 %)", "type": "functional", "design": "scale not given: the % may be the effect or the level left", "procedure,_shortened": "(§1)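 Cells were seeded at 3.5×10^4 cells/mL in 6-well plates at 37 °C, 5% CO2. Compound was added at three concentrations for 24 h, then H2O2 (4.8 mM stock solution) to model and drug wells for 4 h. Cells were collected, washed in cold PBS and resuspended in annexin-binding buffer. Staining was annexin V-FITC 10 min, then PI 5 min, in the dark, followed by flow cytometry with quadrant gating.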"}, "[2]": {"experiment": "Inhibition of H2O2-induced apoptosis in human HBMEC2 cells assessed as early apoptotic cells at 3.13 uM preincubated for 24 hrs followed by H2O2 addition measured after 4 hrs by Annexin V-FITC/propidium iodide staining based flow cytometry (reference value: 8.1 %)", "type": "functional, HBMEC-2", "design": "scale not given: the % may be the effect or the level left", "procedure,_shortened": "as §1"}, "[3]": {"experiment": "Inhibition of H2O2-induced apoptosis in human HBMEC2 cells assessed as normal cells at 6.25 uM preincubated for 24 hrs followed by H2O2 addition measured after 4 hrs by Annexin V-FITC/propidium iodide staining based flow cytometry (reference value: 62.1 %)", "type": "functional, HBMEC-2", "design": "scale not given: the % may be the effect or the level left", "procedure,_shortened": "as §1"}, "SH-SY5Y [4]": {"system": "SH-SY5Y", "experiment": "Inhibition of H2O2-induced apoptosis in human SH-SY5Y cells assessed as necrotic cells at 3.13 uM preincubated for 24 hrs followed by H2O2 addition measured after 4 hrs by Annexin V-FITC/propidium iodide staining based flow cytometry (reference value: 0.9 %)", "type": "functional", "design": "scale not given: the % may be the effect or the level left", "procedure,_shortened": "as §1"}, "SH-SY5Y [5]": {"system": "SH-SY5Y", "experiment": "Inhibition of H2O2-induced apoptosis in human SH-SY5Y cells assessed as early apoptotic cells at 6.25 uM preincubated for 24 hrs followed by H2O2 addition measured after 4 hrs by Annexin V-FITC/propidium iodide staining based flow cytometry (reference value: 5.4 %)", "type": "functional", "design": "scale not given: the % may be the effect or the level left", "procedure,_shortened": "as §1"}, "HBMEC-2 [6]": {"system": "HBMEC-2", "experiment": "Protection against H2O2-induced apoptosis in human HBMEC2 cells assessed as increase in cell number preincubated for 24 hrs followed by H2O2 addition measured after 4 hrs by DAPI staining based inverted phase contrast microscopic analysis", "type": "functional", "procedure,_shortened": "(§2)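 Cells at 3.5×10^4 cells/mL in 24-well plates were pretreated 24 h with compound at three concentrations, then H2O2 (4.8 mM stock) for 4 h. After PBS washes, cells were fixed in 4% paraformaldehyde/70% cold ethanol for 10 min. Staining was 6% Giemsa or DAPI for 5 min in the dark. Random fields were photographed at 200× by microscope, alongside control and model groups.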"}, "HBMEC-2 [7]": {"system": "HBMEC-2", "experiment": "Inhibition of H2O2-induced apoptosis in human HBMEC2 cells preincubated for 24 hrs followed by H2O2 addition measured after 4 hrs by Annexin V-FITC/propidium iodide staining based flow cytometry", "type": "functional, cell-based", "procedure,_shortened": "as §1"}, "HBMEC-2 [8]": {"system": "HBMEC-2", "experiment": "Protection against H2O2-induced mitochondrial dysfunction in human HBMEC2 cells assessed as recovery of mitochondrial membrane potential at 1.56 to 6.25 uM preincubated for 24 hrs followed by H202 addition measured after 4 hrs by Rh123 staining based inverted light microscopic analysis", "type": "functional, cell-based", "procedure,_shortened": "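Cells in 96-well plates (3.5×10^4 cells/mL) were grown 24 h. They were pretreated 24 h with compound at three concentrations, then exposed to H2O2 (4.8 mM stock) for 4 h. Medium was removed and Rh123 added for 30 min at 37 °C. Cells were washed twice in cold PBS and examined immediately under an inverted microscope for green fluorescence.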"}, "SH-SY5Y [9]": {"system": "SH-SY5Y", "experiment": "Protection against H2O2-induced apoptosis in human SH-SY5Y cells assessed as increase in cell number preincubated for 24 hrs followed by H2O2 addition measured after 4 hrs by DAPI staining based inverted phase contrast microscopic analysis", "type": "functional", "procedure,_shortened": "as §2"}, "HBMEC-2 [10]": {"system": "HBMEC-2", "experiment": "Protection against H2O2-induced apoptosis in human HBMEC2 cells assessed as decrease in nuclear fragmentation preincubated for 24 hrs followed by H2O2 addition measured after 4 hrs by DAPI staining based inverted phase contrast microscopic analysis", "type": "functional, cell-based", "procedure,_shortened": "as §2"}, "HBMEC-2 [11]": {"system": "HBMEC-2", "experiment": "Protection against H2O2-induced apoptosis in human HBMEC2 cells assessed as reduction in cell disruption at 1.56 to 6.25 uM preincubated for 24 hrs followed by H2O2 addition measured after 4 hrs by Giemsa staining based inverted phase contrast microscopic analysis", "type": "functional", "procedure,_shortened": "as §2"}, "Gallus gallus": {"species": "Gallus gallus", "experiment": "Induction of angiogenesis in chicken embryo assessed as up regulation of VEGFR2 mRNA expression at 1 mg/ml by RT-PCR analysis", "type": "functional, organism-based", "procedure,_shortened": "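Total RNA came from chick embryos of the 1 mg/mL CAM group (Trizol extraction) and was reverse-transcribed with M-MLV. SYBR real-time PCR ran 40 cycles of 94 °C 15 s / 60 °C 35 s, then 72 °C 10 min. Expression was quantified relative to controls by the 2^-ΔΔCT method.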"}, "[12]": {"experiment": "Inhibition of H2O2-induced apoptosis in human HBMEC2 cells assessed as normal cells at 3.13 uM preincubated for 24 hrs followed by H2O2 addition measured after 4 hrs by Annexin V-FITC/propidium iodide staining based flow cytometry (reference value: 62.1 %)", "type": "functional, HBMEC-2", "design": "scale not given: the % may be the effect or the level left", "procedure,_shortened": "as §1"}, "[13]": {"experiment": "Neuroprotective activity against H2O2-induced cell damage in human HBMEC2 cells assessed as increase in cell viability preincubated for 24 hrs followed by H2O2 addition and measured after 4 hrs by MTT assay", "type": "functional, cell-based", "settings": "HBMEC-2", "procedure,_shortened": "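Cells at 3.5×10^4 cells/mL in 96-well plates were grown 24 h (37 °C, 5% CO2). Test agent was added at five concentrations for 24 h, then H2O2 (4.8 mM stock) to model and drug wells. After PBS washes, MTT (5 mg/mL) was added for 4 h, formazan was dissolved in DMSO and OD was read at 550 nm. Proliferation rate = (drug − injury OD)/(control − injury OD). EC50 came from a formula using maximum concentration and summed, maximal and minimal rates.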"}, "[14]": {"experiment": "Inhibition of H2O2-induced apoptosis in human HBMEC2 cells assessed as necrotic cells at 1.56 uM preincubated for 24 hrs followed by H2O2 addition measured after 4 hrs by Annexin V-FITC/propidium iodide staining based flow cytometry (reference value: 0.4 %)", "type": "functional, HBMEC-2", "design": "scale not given: the % may be the effect or the level left", "procedure,_shortened": "as §1"}, "SH-SY5Y [15]": {"system": "SH-SY5Y", "experiment": "Inhibition of H2O2-induced apoptosis in human SH-SY5Y cells assessed as necrotic cells at 1.56 uM preincubated for 24 hrs followed by H2O2 addition measured after 4 hrs by Annexin V-FITC/propidium iodide staining based flow cytometry (reference value: 0.9 %)", "type": "functional", "design": "scale not given: the % may be the effect or the level left", "procedure,_shortened": "as §1"}, "[16]": {"experiment": "Inhibition of H2O2-induced apoptosis in human HBMEC2 cells assessed as necrotic cells at 3.13 uM preincubated for 24 hrs followed by H2O2 addition measured after 4 hrs by Annexin V-FITC/propidium iodide staining based flow cytometry (reference value: 0.4 %)", "type": "functional, HBMEC-2", "design": "scale not given: the % may be the effect or the level left", "procedure,_shortened": "as §1"}, "SH-SY5Y [17]": {"system": "SH-SY5Y", "experiment": "Inhibition of H2O2-induced apoptosis in human SH-SY5Y cells assessed as late apoptotic cells at 1.56 uM preincubated for 24 hrs followed by H2O2 addition measured after 4 hrs by Annexin V-FITC/propidium iodide staining based flow cytometry (reference value: 26.5 %)", "type": "functional", "design": "scale not given: the % may be the effect or the level left", "procedure,_shortened": "as §1"}, "Chorioallantoic membrane": {"system": "Chorioallantoic membrane", "experiment": "Induction of angiogenesis in chicken chorioallantoic membrane assessed as increase in microvessel formation at 1 mg/ml measured after 48 hrs by dissecting microscopic analysis", "type": "functional, cell membranes", "settings": "Gallus gallus", "procedure,_shortened": "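Fertile eggs were incubated 7 days at 37 °C and 60% humidity. A small window was opened at one end and the membrane was wetted with a drop of sterile saline. Test solution (0.5, 1 or 2 mg/mL) was applied to the allantoic membrane, with PBS for controls. After 48 h the membrane was separated from the shell, then viewed and photographed under a dissecting microscope.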"}}, "note": "Activity calls are given as the source filed them. The calls are words filed in the database; no cut-off is given here.", "data": [{"smiles": "COc1cc(CNC(=O)/C=C/c2cc(OC)c(OC)cc2OC)ccc1O", "values": [{"measurement": "Activity", "setting": "SH-SY5Y [1]", "result": 70.4, "unit": "%"}, {"measurement": "Activity", "setting": "[2]", "result": 8.9, "unit": "%"}, {"measurement": "Activity", "setting": "[3]", "result": 81.4, "unit": "%"}, {"measurement": "Activity", "setting": "SH-SY5Y [4]", "result": 0.1, "unit": "%"}, {"measurement": "Activity", "setting": "SH-SY5Y [5]", "result": 2.6, "unit": "%"}, {"measurement": "Activity", "setting": "HBMEC-2 [6]", "result": "Dose-dependent effect"}, {"measurement": "inhibition", "setting": "HBMEC-2 [7]", "result": "Dose-dependent effect"}, {"measurement": "Activity", "setting": "HBMEC-2 [8]", "result": "Active"}, {"measurement": "Activity", "setting": "SH-SY5Y [9]", "result": "Dose-dependent effect"}, {"measurement": "Activity", "setting": "HBMEC-2 [10]", "result": "Dose-dependent effect"}, {"measurement": "Activity", "setting": "HBMEC-2 [11]", "result": "Active"}, {"measurement": "Activity", "setting": "Gallus gallus", "result": "Active"}, {"measurement": "Activity", "setting": "[12]", "result": 80.5, "unit": "%"}, {"measurement": "EC50", "setting": "[13]", "result": 3.26, "unit": "µM"}, {"measurement": "Activity", "setting": "[14]", "result": 1, "unit": "%"}, {"measurement": "Activity", "setting": "SH-SY5Y [15]", "result": 1.4, "unit": "%"}, {"measurement": "Activity", "setting": "[16]", "result": 0.1, "unit": "%"}, {"measurement": "Activity", "setting": "SH-SY5Y [17]", "result": 23.9, "unit": "%"}, {"measurement": "Activity", "setting": "Chorioallantoic membrane", "result": "Active"}]}]}
